Measured values pooled from the literature.
Lines come from different studies, so protocols differ. pEC50, pIC50, pKd, pKi: −log10 of the molar value.
TMEM97: Sigma intracellular receptor 2 (TMEM97, Homo sapiens, UniProt Q5BJF2)
PTGS2: Prostaglandin G/H synthase 2 (PTGS2, Homo sapiens, UniProt P35354)
Serine protease HTRA1 S328A: Serine protease HTRA1 (Homo sapiens, UniProt Q92743, S328A)
tspO: tspO (Cereibacter sphaeroides, UniProt Q9RFC8)

SMILES	target	observed	action	technique	pH	quantity	result
CN(CCCN1c2ccccc2CCc2ccccc21)CC(=O)c1ccc(Cl)cc1	TMEM97	ligand displacement	–	radioligand	–	pKi	5.70
O=C1Nc2ccccc2/C1=C/c1cn(-c2nc(Cl)nc(N3CCOCC3)n2)c2ccccc12	PTGS2	enzyme activity	inhibitor	–	–	pIC50	5.70
CN(C)CCOC(C)(c1ccccc1)c1ccccn1 (stereo not drawn)	TMEM97	ligand displacement	–	radioligand	–	pKi	< 5.00
COc1ncccc1-c1cnn2ccc(N3CCN(C(=O)OC(C)C)CC3)nc12	Acetylcholine receptor subunit alpha (CHRNA1, Homo sapiens, UniProt P02708)	ion current	inhibitor	–	–	pIC50	4.92
CC1CCN(CCCC(=O)c2ccc(F)cc2)CC1	TMEM97	ligand displacement	–	radioligand	–	pKi	6.94
CC(C)C[C@H](NC(=O)[C@H](CC(=O)O)NC(=O)[C@H](CC(=O)O)NC(=O)[C@H](CC(=O)O)NC(=O)[C@@H](NC(=O)[C@H](Cc1c[nH]c2ccccc12)NC(=O)[C@@H](N)CCC(=O)O)[C@@H](C)O)C(=O)N[C@@H](CO)C(=O)N[C@H](C(=O)N[C@@H](CC(=O)O)C(=O)N[C@@H](C)C(=O)O)C(C)C	Serine protease HTRA1 S328A	binding	–	ITC	pH 8	pKd	4.59
CC(C)C[C@H](NC(=O)[C@H](Cc1ccccc1)NC(=O)c1cnccn1)B(O)O	Serine protease HTRA2, mitochondrial (HTRA2, Homo sapiens, UniProt O43464)	enzyme activity	inhibitor	–	–	pIC50	< 4.48
COc1cc(C(=O)N2CC[C@@H](O)[C@@H](N)C2)cc2nc(-c3cc4ccccc4n3CC3CC3)n(C)c12	PTGS2	enzyme activity	inhibitor	–	–	pIC50	< 4.00
CC[C@H](C)[C@H](NC(=O)[C@H](Cc1c[nH]c2ccccc12)NC(=O)[C@H](C)NC(=O)[C@H](C)NC(=O)[C@H](Cc1ccc(O)cc1)NC(=O)[C@@H](N)CO)C(=O)N[C@@H](CC(=O)O)C(=O)N[C@H](C(=O)N[C@@H](CCC(=O)O)C(=O)N[C@@H](CC(=O)O)C(=O)N[C@@H](CC(C)C)C(=O)O)C(C)C	Serine protease HTRA1 S328A	binding	–	ITC	pH 8	pKd	4.47
CCC(C)N(C)C(=O)c1cc2ccccc2c(-c2ccccc2Cl)n1 (stereo not drawn)	tspO	binding	–	fluorescence	–	pKd	5.00
CC[C@@H]1SC2(CCN(C)CC2)NC1=O	Muscarinic acetylcholine receptor M3 (CHRM3, Homo sapiens, UniProt P20309)	calcium signal	agonist	–	–	pEC50	7.48
COc1cc2c(cc1OC)C(=O)C(CC1CCN(Cc3ccccc3)CC1)C2 (stereo not drawn)	TMEM97	ligand displacement	–	radioligand	–	pKi	7.08
CC(C)(NC(=O)O[C@@H]1CN2CCC1CC2)c1csc(-c2ccc(F)cc2)n1	Lysosomal acid glucosylceramidase (GBA1, Homo sapiens, UniProt P04062)	enzyme activity	inhibitor	–	–	pIC50	< 3.52
CCCN(CCC)CCc1ccc(OC)c(OCCc2ccccc2)c1	TMEM97	ligand displacement	–	radioligand	–	pKi	7.08
NC[C@@H]1[C@H]2CN3C(=O)c4cccn4[C@@H]4NC(N)=N[C@@]43[C@@H]2[C@]2(N=C(N)N[C@H]2O)[C@H]1Cl (single isomer, unassigned)	Proteasome subunit beta type-8, chymotrypsin-like site (PSMB8, Homo sapiens, UniProt P28062)	enzyme activity	inhibitor	–	–	pIC50	5.55
CC[C@H](C)[C@H](NC(=O)[C@H](Cc1c[nH]c2ccccc12)NC(=O)[C@H](C)NC(=O)[C@H](C)NC(=O)[C@H](Cc1ccc(O)cc1)NC(=O)[C@@H](N)CO)C(=O)N[C@@H](CC(=O)O)C(=O)N[C@H](C(=O)N[C@@H](CCC(=O)O)C(=O)N[C@@H](CO)C(=O)N[C@@H](CC(C)C)C(=O)O)C(C)C	Serine protease HTRA1 S328A	binding	–	ITC	pH 8	pKd	4.36
Cc1c(-c2ccccc2)no[n+]1[O-]	Thioredoxin glutathione reductase (Schistosoma mansoni, UniProt Q962Y6)	enzyme activity	inhibitor	–	–	pIC50	< 4.30
COc1cc(/C=C/C(=O)CC(=O)/C=C/c2ccc(O)c(OC)c2)ccc1O	tspO	binding	–	fluorescence	–	pKd	5.85
